Measurements gathered from unrelated publications.
Lines come from different studies, so protocols differ.
Organism: Severe acute respiratory syndrome coronavirus 2
Action: inhibitor

COc1ncc(-c2cn([C@@H]3O[C@](F)(COC(=O)C(C)C)[C@@H](OC(=O)C(C)C)[C@H]3OC(=O)C(C)C)cn2)c(N)n1
IC50 (viral replication; A549-ACE2; 24 h): 41.9 µM

O=C(Nc1ccc([N+](=O)[O-])cc1Cl)c1cc(Cl)ccc1O
IC50 (viral entry; HeLa-ACE2; pseudovirus): 1.35 µM

Cc1ccc(NC(=O)C2(c3ccc4c(c3)OC(F)(F)O4)CC2)nc1-c1cccc(C(=O)O)c1
IC50 (viral replication; Caco-2; replicon): 0.964 µM

COc1nc(N)ncc1-c1cn([C@@H]2O[C@](F)(CO)[C@@H](O)[C@H]2O)cn1
IC50 (viral replication; A549-ACE2; 24 h): > 100 µM

CCOc1nc2cccc(C(=O)O)c2n1Cc1ccc(-c2ccccc2-c2nnn[nH]2)cc1
IC50 (viral replication; Caco-2; replicon): 0.714 µM

CCC(CC)COC(=O)[C@H](C)N[P@](=O)(OC[C@H]1O[C@@](C#N)(c2ccc3c(N)ncnn23)[C@H](O)[C@@H]1O)Oc1ccccc1
IC50 (viral replication; A549-hACE2-TMPRSS2; 24 h): 0.1 µM

O=c1[nH]c2ccccc2n1C1CCN(CCCC(c2ccc(F)cc2)c2ccc(F)cc2)CC1
IC50 (viral replication; Calu-3; replicon): 4.91 µM

Cc1cn2nc([C@@H]3CCCCN3C(=O)c3cc(Cl)ccc3NS(C)(=O)=O)cc2nc1N1CC[C@H](N)C1
IC50 (viral entry; HeLa-ACE2; pseudovirus): 0.32 µM

CC(C)C(=O)OC[C@@]1(F)O[C@@H](n2cnc(-c3c[nH]c(=O)[nH]c3=O)c2)[C@H](OC(=O)C(C)C)[C@@H]1OC(=O)C(C)C
IC50 (viral replication; A549-ACE2; 24 h): 49.8 µM

Cc1ccccc1-n1nnnc1Sc1ccc(C(=O)c2ccccc2)cc1[N+](=O)[O-]
IC50 (viral replication; A549-hACE2-TMPRSS2; 24 h): 25.3 µM
